In PMC9033422 (RSC Advances, 2021):

How the values were obtained:
[1] = test system: human benign liver cell lines LO2; test: MTT cytotoxicity, LO2 cells, 24 h; format: cell-based; conditions: L02, 24 h, read-out: IC50 (μM)/24 h LO2
Summary of the method: (§1)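 Cells (1 × 10^4 per well, triplicate) were pre-cultured 24 h at 37 °C, then exposed 24 h at 37 °C to test compound at 10, 25, 50, 100 and 200 μg mL−1, with drug-free and DMSO solvent controls. MTT (2 mg mL−1 stock in PBS) was added for 4 h and formazan dissolved in DMSO. A568 was read; inhibition % = (A control − A dosed)/A control × 100.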

[2] = test system: human liver cancer cell lines SMMC-7721; test: MTT cytotoxicity, SMMC-7721 cells, 24 h; format: cell-based; conditions: SMMC-7721, 24 h, read-out: IC50 (μM)/24 h SMMC-7721
Summary of the method: as §1

[3] = test system: human benign breast cell lines MCF-10A; test: MTT cytotoxicity of 12a, MCF-10A cells, 48 h; format: cell-based; conditions: read-out: IC50 (μM)/48 h MCF-10A
Summary of the method: (§2)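 Seeding was 1 × 10^4 cells per well in triplicate, with 24 h pre-culture at 37 °C. No iron supplement was used. Test compound at 0.01, 0.1, 1, 10 and 25 μg mL−1 was given for 48 h at 37 °C, with drug-free and DMSO solvent controls. MTT (2 mg mL−1 stock in PBS) was added for 4 h, centrifuged, formazan dissolved in DMSO, and absorbance read at 568 nm.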

[4] = test system: human benign colon cell lines CCD18CO; test: MTT cytotoxicity of 12a, CCD18CO cells, 48 h; format: cell-based; conditions: CCD-18Co, read-out: IC50 (μM)/48 h CCD18CO
Summary of the method: as §2

[5] = test system: human liver cancer cell lines SMMC-7721; test: MTT cytotoxicity of 12a in Fe2+ environment, SMMC-7721 cells, 48 h; format: cell-based; conditions: SMMC-7721, 48 h, read-out: IC50 (μM)/48 h SMMC-7721 with Fe2+
Summary of the method: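 Cells at 1 × 10^4 per well, in triplicate, grew 12 h at 37 °C, then 12 h more in medium containing 100 μmol L−1 FeSO4. Medium was replaced with test compound (0.01, 0.1, 1, 10, 25 μg mL−1), with drug-free and DMSO solvent controls, for 48 h at 37 °C. MTT (2 mg mL−1 stock in PBS) was added for 4 h, formazan dissolved in DMSO, and A568 read.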

MHCC97H cell lines = test: Annexin V-FITC/PI flow cytometry apoptosis assay; format: cell-based, human; conditions: 48 h
Summary of the method: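 MHCC97H cells were seeded in triplicate and pre-cultured 24 h at 37 °C. Medium was replaced with test compound at 0.01, 1 or 25 μg mL−1, alongside drug-free and DMSO solvent controls, for 48 h at 37 °C. Cells were detached with 0.25% trypsin without EDTA, stained with Annexin V-FITC/PI for 5–15 min at room temperature in the dark, and analysed by flow cytometry. Quadrants: live, early apoptotic, late apoptotic, necrotic.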

[6] = test system: human benign prostate cell lines RWPE-1; test: MTT cytotoxicity of 12a, RWPE-1 cells, 48 h; format: cell-based; conditions: RWPE-1, 48 h, read-out: IC50 (μM)/48 h RWPE-1
Summary of the method: as §2

| Compound | IC50 [1] [µM] | IC50 [2] [µM] | other results |
| --- | --- | --- | --- |
| C[C@H]1[C@@H](O)O[C@@H]2O[C@@]3(C)CC[C@H]4[C@H](C)CC[C@@H]1[C@@]24OO3 [DHA, Dihydroartemisinin, reference compound] | 220 ± 40 | > 700 | – |
| COC1OC(=O)C(Cl)=C1N1CCN(CCCCCC[C@H]2CN([C@@H]3OC4O[C@@]5(C)CC[C@H]6[C@H](C)CC[C@@H]([C@H]3C)[C@@]46OO5)CCS2(=O)=O)CC1 (stereo partly drawn) [Hybrid 12a, 3-Chloro-4-(4-(6-((2S)-1,1-dioxido-4-((3R,5aS,6R,8aS,9R,10R,12aR)-3,6,9-trimethyldecahydro-3H-3,12-epoxy[1,2]dioxepino[4,3-i]isochromen-10-yl)thiomorpholin-2-yl)hexyl)piperazin-1-yl)-5-methoxyfuran-2(5H)-one] | 700 ± 20 | 30 ± 40 | IC50 [3]: 40 ± 40 µM; IC50 [4]: 60 ± 40 µM; IC50 [5]: 20 ± 30 µM; percentage of apoptosis (MHCC97H cell lines; 0.01 μg mL^−1 (lowest concentration)): 7.67%; percentage of apoptosis (MHCC97H cell lines; 25 μg mL^−1 (highest concentration)): 59.76%; IC50 [6]: 100 ± 30 µM |
| CC(C)[C@@H]1CC[C@@H](C)C[C@@H]1O[C@H]1OC(=O)C(Cl)=C1N1CCN(CCCCCC[C@H]2CN([C@@H]3OC4O[C@@]5(C)CC[C@H]6[C@H](C)CC[C@@H]([C@H]3C)[C@@]46OO5)CCS2(=O)=O)CC1 (stereo partly drawn) [Hybrid 12b, (5S)-3-Chloro-4-(4-(6-((2S)-1,1-dioxido-4-((3R,5aS,6R,8aS,9R,10R,12aR)-3,6,9-trimethyldecahydro-3H-3,12-epoxy[1,2]dioxepino[4,3-i]isochromen-10-yl)thiomorpholin-2-yl)hexyl)piperazin-1-yl)-5-(((1S,2S,5R)-2-isopropyl-5-methylcyclohexyl)oxy)furan-2(5H)-one] | 360 ± 30 | 320 ± 30 | – |
| C[C@H]1[C@H](N2CCS(=O)(=O)[C@@H](CCCCCCN3CCN(C4=C(Cl)C(=O)OC4O[C@H]4CC5CCC4(C)C5(C)C)CC3)C2)O[C@@H]2O[C@@]3(C)CC[C@H]4[C@H](C)CC[C@@H]1[C@@]24OO3 (stereo partly drawn) [Hybrid 12c, 3-Chloro-4-(4-(6-((S)-1,1-dioxido-4-((3R,5aS,6R,8aS,9R,10R,12R,12aR)-3,6,9-trimethyldecahydro-3H-3,12-epoxy[1,2]dioxepino[4,3-i]isochromen-10-yl)thiomorpholin-2-yl)hexyl)piperazin-1-yl)-5-(((2S)-1,7,7-trimethylbicyclo[2.2.1]heptan-2-yl)oxy)furan-2(5H)-one] | 70 ± 30 | 70 ± 40 | – |
| COC1OC(=O)C(Br)=C1N1CCN(CCCCCC[C@H]2CN([C@@H]3OC4O[C@@]5(C)CC[C@H]6[C@H](C)CC[C@@H]([C@H]3C)[C@@]46OO5)CCS2(=O)=O)CC1 (stereo partly drawn) [Hybrid 12d, 3-Bromo-4-(4-(6-((2S)-1,1-dioxido-4-((3R,5aS,6R,8aS,9R,10R,12aR)-3,6,9-trimethyldecahydro-3H-3,12-epoxy[1,2]dioxepino[4,3-i]isochromen-10-yl)thiomorpholin-2-yl)hexyl)piperazin-1-yl)-5-methoxyfuran-2(5H)-one] | 370 ± 40 | 340 ± 20 | – |
| CC(C)[C@@H]1CC[C@@H](C)C[C@@H]1O[C@H]1OC(=O)C(Br)=C1N1CCN(CCCCCC[C@H]2CN([C@@H]3OC4O[C@@]5(C)CC[C@H]6[C@H](C)CC[C@@H]([C@H]3C)[C@@]46OO5)CCS2(=O)=O)CC1 (stereo partly drawn) [Hybrid 12e, (5S)-3-Bromo-4-(4-(6-((2S)-1,1-dioxido-4-((3R,5aS,6R,8aS,9R,10R,12aR)-3,6,9-trimethyldecahydro-3H-3,12-epoxy[1,2]dioxepino[4,3-i]isochromen-10-yl)thiomorpholin-2-yl)hexyl)piperazin-1-yl)-5-(((1S,2S,5R)-2-isopropyl-5-methylcyclohexyl)oxy)furan-2(5H)-one] | 330 ± 30 | 210 ± 20 | – |
| C[C@H]1[C@H](N2CCS(=O)(=O)[C@@H](CCCCCCN3CCN(C4=C(Br)C(=O)O[C@@H]4O[C@H]4CC5CCC4(C)C5(C)C)CC3)C2)O[C@@H]2O[C@@]3(C)CC[C@H]4[C@H](C)CC[C@@H]1[C@@]24OO3 [Hybrid 12f, (5S)-3-Bromo-4-(4-(6-((S)-1,1-dioxido-4-((3R,5aS,6R,8aS,9R,10R,12R,12aR)-3,6,9-trimethyldecahydro-3H-3,12-epoxy[1,2]dioxepino[4,3-i]isochromen-10-yl)thiomorpholin-2-yl)hexyl)piperazin-1-yl)-5-(((2S)-1,7,7-trimethylbicyclo[2.2.1]heptan-2-yl)oxy)furan-2(5H)-one] | 300 ± 30 | 220 ± 30 | – |
| CC[C@]1(O)C[C@H]2CN(CCc3c([nH]c4ccccc34)[C@@](C(=O)OC)(c3cc4c(cc3OC)N(C=O)[C@H]3[C@@](O)(C(=O)OC)[C@H](OC(C)=O)[C@]5(CC)C=CCN6CC[C@]43[C@@H]65)C2)C1 [VCR, vincristine, reference compound] | 300 ± 20 | 270 ± 30 | – |
